Sampled rows, rich in hits. Any-hit rate of the full collection: about 2.3%.
TCR-CD3 inh = inhibitors of human TCR-CD3 interaction. TAMRA-labeled TCR probe fluorescence, biochemical. actives 0.37% (n = 360,000). inhibition, % at 9.4 µM;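 further: recombinant mutant TCR 2C K166C tagged with TAMRA read by polarization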
ABHD4 inh = ABHD4 (mouse) inhibition, primary FP screen; Q8VD66; purified mABHD4, FP-Rh probe fluorescence polarization; inhibition, % at 8.92 µM; actives 0.54% (n = 370,000); AID 720543;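 active means inhibition exceeding the mean over every tested compound plus 3 SD, cut at about 30% in these data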
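Material: mouse ABHD4 enzyme, wild type; Benchmarks: S159A mutant high control, sample median low control; Buffer or medium: HEPES pH 7.0, NaCl, Pluronic buffer; Signal: fluorescence polarization; Read-out: percent inhibition of probe binding, normalized to plate controls; Timing: pre-incubation 45 min, probe exposure 60 min, at 25 °C; Dosing: 8.92 µM, single dose.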
HTRA1 inhibitor = inhibitors of human serine peptidase HTRA1. Q92743. recombinant HTRA1, FP-rhodamine activity-based probe, fluorescence polarization. inhibition, % at 5.96 µM. actives 0.5% (n = 340,000). AID 504803; in the data active means inhibition above about 36%
Target sequence (Q92743 whole entry, looked up): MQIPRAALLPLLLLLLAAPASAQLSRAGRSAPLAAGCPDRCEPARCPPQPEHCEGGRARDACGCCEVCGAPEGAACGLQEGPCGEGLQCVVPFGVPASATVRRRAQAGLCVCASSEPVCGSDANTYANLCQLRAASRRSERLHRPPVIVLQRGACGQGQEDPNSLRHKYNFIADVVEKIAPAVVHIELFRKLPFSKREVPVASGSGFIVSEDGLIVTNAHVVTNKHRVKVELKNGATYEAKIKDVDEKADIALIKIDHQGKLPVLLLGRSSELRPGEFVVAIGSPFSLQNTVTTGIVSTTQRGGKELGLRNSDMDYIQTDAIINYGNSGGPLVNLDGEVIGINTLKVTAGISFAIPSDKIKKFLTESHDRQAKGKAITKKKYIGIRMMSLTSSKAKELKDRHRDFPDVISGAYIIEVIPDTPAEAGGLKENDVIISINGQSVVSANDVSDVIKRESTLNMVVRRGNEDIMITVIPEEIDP
pPAFAH FP inh = pPAFAH (human) enzyme inhibition; Q13093; recombinant pPAFAH, FP-rhodamine probe fluorescence polarization; inhibition, % at 3.39 µM; actives 1.5% (n = 330,000);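 active means inhibition above the mean inhibition across the screen plus 3 SD, cut at about 25% in these data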;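 further: inhibitors block binding of the rhodamine activity-based probe so polarization drops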
SIAE primary = blocks human sialic acid acetylesterase. SIAE FP-Rh probe binding, fluorescence polarization. inhibition, % at 9.66 µM. actives 0.69% (n = 370,000). AID 1053197;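 active means inhibition above a cutoff: mean of compounds within the control limits plus 3 SD of those, cut at about 17% in these data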
pPAFAH confirm = pPAFAH (human) inhibition, confirmed; shares compounds with pPAFAH FP inh; recombinant pPAFAH, FP-Rh probe fluorescence polarization; inhibition, % at 3.39 µM; actives 72% (n = 2,300);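 active means mean inhibition of the triplicate above the hit cutoff set for the earlier primary screen, cut at about 25% in these data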
HTRA1 inh conf = confirmation of human HTRA1 inhibitors; shares compounds with HTRA1 inhibitor; recombinant HTRA1, FP-rhodamine activity-based probe, fluorescence polarization; inhibition, % at 5.96 µM; actives 66% (n = 1,600); AID 540248;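 active means mean inhibition over three repeats above a set limit taken from the earlier primary screen, cut at about 37% in these data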;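 further: inhibitors block probe binding so polarization drops and inhibition rises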
BSA probe FL = interferes with TAMRA-BSA probe, flagging TCR-CD3 hits | shares compounds with TCR-CD3 inh | TAMRA-labeled BSA probe fluorescence counterscreen | inhibition, % at 9.4 µM | actives 10% (n = 1,200) | AID 652035; in the data active means inhibition above about 23%
TCR-CD3 inh conf = confirmation of human TCR-CD3 interaction inhibitors; inhibition, % at 9.4 µM; actives 48% (n = 1,200); TAMRA-labeled TCR probe fluorescence binding assay; shares compounds with TCR-CD3 inh; AID 652036
ABHD4 confirm = ABHD4 (mouse) inhibition, FP confirmation. shares compounds with ABHD4 inh. purified mABHD4, FP-Rh probe fluorescence polarization. inhibition, % at 8.92 µM. actives 55% (n = 1,800). AID 720658;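 active means mean inhibition across replicates above the hit cutoff set in the primary screen, cut at about 30% in these data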
SIAE inh conf = human SIAE inhibition, confirmation; AID 1117263; shares compounds with SIAE primary; SIAE FP-Rh activity-based probe, fluorescence polarization; inhibition, % at 9.66 µM; actives 13% (n = 2,300);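 active means mean inhibition of the replicates above the hit cutoff set in the primary screen, cut at about 17% in these data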;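 further: inhibitors lower polarization as more probe stays unbound to SIAE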
Hits are given with their value; . = inactive; / = no result given; + = active, no number. Unless noted, no stated cut-off is given here; in the data, active means inhibition above about 19%; inactive means the rest.

SMILES	TCR-CD3 inh	ABHD4 inh	HTRA1 inhibitor	pPAFAH FP inh	SIAE primary	pPAFAH confirm	HTRA1 inh conf	ABHD4 confirm	SIAE inh conf	others
C/C(=N\NC(=O)c1cc2ccccc2cc1O)c1cccs1	.	.	.	51.6	28.2	.	/	/	.
O=C(N/N=C/C1CC=CCC1)c1ccc(O)cc1O (stereo not drawn)	.	.	.	.	.	/	/	/	/
CSc1nsc(/C=C/Nc2ccc(O)cc2C)c1C#N	26.9	59.3	74.2	48.0	43.0	.	.	.	20.8	BSA probe FL=.;TCR-CD3 inh conf=.
Cn1cccc1/C=N/NC(=O)c1cc2ccccc2cc1O	.	.	40.2	50.6	17.2	.	.	/	.
O=C(N/N=C\c1c(O)ccc2ccccc12)c1cncc(Br)c1	.	34.2	52.8	41.3	30.9	57.8	49.9	.	.
Cc1ccc(S(=O)(=O)Nc2ccc3oc(=O)sc3c2)c(C)c1	.	.	36.9	.	.	/	.	/	/
O=C(CCc1ccccc1)N[C@H]1/C(=N/O)CCC[C@]12C(=O)N(Cc1ccccc1)c1ccccc12	/	.	/	/	.	/	/	/	/
CC(=O)Oc1cccc(C2C3=C(CC(C)(C)CC3=O)Nc3ccccc3N2C(C)=O)c1 (stereo not drawn)	.	.	.	.	.	/	/	/	/
Cc1cc2cc(CNS(=O)(=O)c3ccccc3)ccc2n1C	50.3	37.0	51.3	47.2	17.5	35.1	.	.	.	BSA probe FL=.;TCR-CD3 inh conf=.
S=C(Nc1ccccc1)N1CCn2cccc2C1c1cccnc1 (stereo not drawn)	.	.	.	.	.	/	/	/	/
CCCCn1c(=O)[nH]c2nc3cc(N)ccc3nc2c1=O	21.1	67.5	42.1	37.0	31.2	.	37.0	43.5	.
CN1CCS/C1=C/C=C1/SC(=S)N(Cc2ccccc2)C1=O	.	85.6	.	35.7	22.4	26.6	/	.	22.2
O=C(O)CN1C(=O)/C(=C\c2cccc(OCc3ccc(Cl)cc3Cl)c2)SC1=S	.	.	.	/	.	/	/	/	/
O=C(COC(=O)CC1CCCC1)Nc1ccc(Br)cc1F	.	.	.	.	.	/	/	/	/
Cc1csc(N/N=C/c2ccc(O)c([N+](=O)[O-])c2)n1	.	50.0	.	39.8	17.4	.	/	83.3	.
C=CCn1c(SCC(=O)c2ccc(O)c(O)c2)nnc1-c1cccc(C)c1	.	41.1	70.2	35.0	18.7	79.6	77.6	29.8	.
COc1ccc(-c2oc3c(c2C(=O)OCCO)C(OCCCO)CCC3)cc1 (stereo not drawn)	.	.	/	/	.	/	/	/	/
O=c1ccc2c(-c3ccccc3)c3ccc(O)cc3oc-2c1	.	43.0	60.3	52.6	36.3	46.7	61.3	81.3	35.7
CC(C)(C)c1ccc(-c2nnc(SCC(=O)Nc3ccc4c(c3)OCCO4)n2-c2ccc(Cl)cc2)cc1	/	.	/	/	.	/	/	/	/
CCOc1ccccc1NC(=O)COC(=O)Cc1ccsc1	.	.	.	.	.	/	/	/	/
O=C(N[C@@H](Cc1ccccc1)C(=O)NCP(=O)(O)OC(Cc1ccccc1)C(=O)O)OCc1ccccc1 (stereo partly drawn)	/	.	/	/	.	/	/	/	/
N=C1S/C(=C\c2ccc(-c3cccc(Cl)c3)o2)C(=O)N1c1nccs1	.	.	.	.	.	/	/	/	/
O=C(CCc1ccccc1)N[C@H]1[C@H](OC(=O)c2cccnc2)CCC[C@@]12C(=O)N(Cc1ccccc1)c1ccccc12	/	.	/	/	.	/	/	/	/
O=C(O)COc1ccccc1/C=N/NC(=O)c1cc2ccccc2cc1O	.	37.2	.	42.9	47.7	.	/	.	52.7
COc1cc(CNc2ccc(O)cc2)cc(Br)c1OCc1ccccc1	21.5	52.4	57.2	34.9	25.5	.	.	.	.
SMILES	TCR-CD3 inh	ABHD4 inh	HTRA1 inhibitor	pPAFAH FP inh	SIAE primary	pPAFAH confirm	HTRA1 inh conf	ABHD4 confirm	SIAE inh conf	others
CCNc1ccc2noc3c2c1C(=O)c1ccccc1-3	126.1	121.9	123.1	105.6	97.8	99.1	112.3	116.0	91.4	BSA probe FL=+;TCR-CD3 inh conf=186.6
Cn1c(=O)cc2c3c(c(N4CCCCC4)ccc31)C(=O)c1ccccc1-2	58.0	103.6	/	54.5	52.6	28.3	/	100.3	23.8	BSA probe FL=92.8;TCR-CD3 inh conf=54.8
C/C(=N\NC(=O)c1cc2ccccc2cc1O)c1ccc(C)o1	.	.	46.8	41.4	23.7	.	.	/	.
COCCN=c1scc(-c2ccco2)n1/N=C/c1ccc(O)c(O)c1O	25.8	60.3	67.9	63.8	28.3	66.8	78.0	61.5	.	BSA probe FL=.;TCR-CD3 inh conf=23.8
COc1ccc(Br)cc1CNc1ccc(O)cc1	30.6	65.1	73.7	37.0	31.6	.	.	30.2	.	BSA probe FL=.;TCR-CD3 inh conf=.
Cc1ccc(C(=O)CCC(=O)OCC(=O)Nc2nnc(-c3ccccc3)o2)cc1	.	.	.	/	.	/	/	/	/
Cc1c(Br)c(O)c(Br)c2sc(=O)oc12	25.0	67.1	47.1	83.7	28.9	.	.	66.2	.	BSA probe FL=.;TCR-CD3 inh conf=.
CC(C)N1CCC(C)(C(=O)Nc2ccccc2Oc2ccccc2)C1 (stereo not drawn)	.	.	/	/	.	/	/	/	/
C[C@@H](O[Si](c1ccccc1)(c1ccccc1)C(C)(C)C)[C@H]1C(=O)N[C@H](Cc2cn(S(=O)(=O)c3ccccc3)c3ccccc23)C(=O)N1C	/	.	/	/	.	/	/	/	/
CN=c1scc(C)n1/N=C/c1ccc(O)c(O)c1O	52.7	40.5	39.3	60.1	18.7	.	60.2	.	.	BSA probe FL=.;TCR-CD3 inh conf=64.9
Cc1ccc(-c2ccccc2NC(=O)CS(=O)CC(=O)Nc2ccc(C)c(Cl)c2)o1 (stereo not drawn)	85.4	35.9	38.8	85.3	45.4	.	.	.	.	BSA probe FL=.;TCR-CD3 inh conf=.
O=C(/C=C/c1ccco1)NC(=S)Nc1ccc(N2CCCC2)cc1	.	37.3	.	47.0	18.4	.	/	.	.
O=C(N/N=C/C1CC=CCC1)c1cc2ccccc2cc1O (stereo not drawn)	.	.	39.9	44.2	19.2	.	.	/	.
CCNc1ccccc1CP(=O)(c1ccccc1)c1ccccc1O (stereo not drawn)	51.2	76.8	/	42.1	34.5	.	/	46.0	.	BSA probe FL=.;TCR-CD3 inh conf=.
COc1ccccc1OCCNC(=O)CNC(=O)c1ccc2c(c1)OCO2	.	.	.	.	.	/	/	/	/
Cc1ccc(NS(=O)(=O)c2ccc(CCC(=O)NC3CC3)cc2)cc1	.	.	.	.	.	/	/	/	/
CN1C(=O)c2cc(NC(=O)Nc3ccccc3)ccc2OC[C@H]2O[C@@H](CC(=O)NCC(F)(F)F)CC[C@@H]21	/	.	/	/	.	/	/	/	/
Cn1cc([C@]2(O)C(=O)Nc3c(F)cccc32)c2ccccc21	.	.	/	/	.	/	/	/	/
COc1ccc(CN2CC[C@@H]3CN(C(C)=O)[C@H](c4ccccc4Br)C[C@@H]32)cc1	.	.	/	/	.	/	/	/	/
CN(C)c1ccc(NC2=C([N+](=O)[O-])CS(=O)(=O)C2)cc1	.	.	.	39.4	18.0	.	/	/	.

Screening data: PubChem, The Scripps Research Institute Molecular Screening Center
